This is a sample that favours compounds with a hit; in the whole collection about 3.7% have one here.
KCNK9 inh – inhibitors of human KCNK9 two-pore domain potassium channel | HEK293 KCNK9, FluxOR thallium flux fluorescence; stronger effect = lower value | B-score at 10 µM | Q9NPC2 | 310,000 compounds, 1.2% hits;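 active means ratio B-score over 3 SD below the library mean, with starting fluorescence within 5 SD of its mean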;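 further: negative B-score means less thallium flux so channel inhibition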
Target sequence (Q9NPC2 whole entry, looked up, the tested form may be a part): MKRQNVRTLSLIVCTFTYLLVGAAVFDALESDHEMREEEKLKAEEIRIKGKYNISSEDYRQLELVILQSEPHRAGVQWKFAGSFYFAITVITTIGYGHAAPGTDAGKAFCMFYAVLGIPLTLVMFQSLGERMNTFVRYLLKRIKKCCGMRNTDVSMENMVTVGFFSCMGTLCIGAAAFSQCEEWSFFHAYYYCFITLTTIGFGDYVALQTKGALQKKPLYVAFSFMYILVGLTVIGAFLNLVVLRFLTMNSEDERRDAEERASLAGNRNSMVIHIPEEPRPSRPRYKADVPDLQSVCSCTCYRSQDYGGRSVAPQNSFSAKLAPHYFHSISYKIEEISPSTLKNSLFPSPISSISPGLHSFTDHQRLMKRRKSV
hERG protect – hERG (human) protection from proarrhythmic block; Q12809; CHO-hERG, FluxOR thallium flux, dofetilide IC70 present; activation (rescue from dofetilide block), less the hit threshold, % at 10 µM; 310,000 compounds, 0.51% hits;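 active means activation above the mean of controls blocked by dofetilide plus 5 SD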;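 further: thallium influx through hERG after potassium depolarization seen as dye fluorescence rise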
KCNQ1 inh – human KCNQ1 channel inhibition; P51787; CHO-K1 KCNQ1, FluxOR thallium flux fluorescence; stronger effect = higher value; B-score at 10 µM; 310,000 compounds, 1.3% hits; AID 2642;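 active means compounds whose thallium flux B-score, printed positive for inhibition, exceeds three library SD while starting fluorescence stays within three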;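 further: channel opened by potassium depolarization with thallium stimulus after 20 min compound exposure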
Kir21 inh – inhibitors of mouse Kir2.1 inward-rectifier potassium channel; P35561; HEK293-Kir2.1, FluxOR thallium flux fluorescence; stronger effect = lower value; B-score at 10 µM; 310,000 compounds, 0.85% hits;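 active means fluorescence ratio B-score at or below minus 3 SD of library scores, with starting-brightness B-score within 2 SD, cut at about -4.2 in these data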;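 further: channel flux triggered by added potassium and thallium sulfate stimulus; B-score of peak minus minimum fluorescence over baseline after thallium stimulus; more negative B-score means stronger Kir2.1 block with less thallium influx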
KCNK3 block – human KCNK3 channel inhibition, primary screen; O14649; CHO-KCNK3 thallium flux, FluxOR fluorescence; stronger effect = lower value; B-score at 10 µM; 340,000 compounds, 0.84% hits; AID 602410;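 active means B-score under library mean minus 4 SD, starting fluorescence ratio at most library mean plus 5 SD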;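 further: more negative B-score means stronger inhibition of thallium flux through KCNK3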
KCNQ1 pot – potentiators or activators of human KCNQ1 potassium channel; 310,000 compounds, 0.35% hits; P51787; AID 2648; B-score at 10 µM; CHO-K1 KCNQ1, thallium flux FluxOR fluorescence; stronger effect = higher value;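 active means fluorescence ratio B-score, a plate-corrected score, at least three library SD, with initial intensity B-score within 5 SD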
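Medium – assay buffer, equal DMSO in all wells · Material – CHO-K1 cell line with stable KCNQ1 potassium channel expression · Signal – kinetic FluxOR thallium fluorescence, 10-s 1-Hz baseline, 110-s post-stimulus read · Compound – single concentration per compound, DMSO matched to controls · Schedule – 37 °C overnight plating, 90-min dark dye load, 20-min compound pretreatment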
KCNK3 confirm – human KCNK3 channel inhibition, confirmation assay. shares compounds with KCNK3 block. CHO-KCNK3 thallium flux, FluxOR fluorescence; 0% buffer, 100% carvedilol maximal block. AID 651638. 2,400 compounds, 99% hits. ratio percent of control, % at 10 µM;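 active means ratio percent of control, averaged over triplicates, above buffer control mean plus 5 SD, cut at about 64% in these data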;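 further: ratio is the fluorescence rise from min to max over baseline after thallium stimulus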
KCNK3 noninduced – activity in cells without induced KCNK3 expression | shares compounds with KCNK3 block | thallium flux ratio (lower = more inhibition) at 10 µM | non-induced KCNK3 parental cells, FluxOR thallium flux; stronger effect = lower value | 2,400 compounds, 40% hits;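 active means thallium flux ratio, averaged over three wells, more than 5 SD below the buffer control mean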;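 further: host cells are CHO cells without KCNK3 induction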
Hits are given with their value; n = inactive; x = no result shown.

SMILES	KCNK9 inh	hERG protect	KCNQ1 inh	Kir21 inh	KCNK3 block	KCNQ1 pot	KCNK3 confirm	KCNK3 noninduced
OC1CCN(c2c3c(nc4cc(-c5cccc(F)c5)nn24)CCCC3)CC1	n	n	n	n	-8.9	n	122	n
CCc1ccc(N2CC(C(=O)N/N=C/c3cc([N+](=O)[O-])ccc3O)CC2=O)cc1 (stereo not given)	n	n	n	n	-9.1	n	91	n
COc1ccc(OC)c(Nc2nc(-c3cccs3)cs2)c1	n	n	n	n	-9.1	n	90	n
COc1ccc(CN2CCN(CCc3ccccc3)C(CCO)C2)c(Cl)c1OC (stereo not given)	n	n	n	n	-9.9	n	85	n
Cc1cc(C)nc(SCC(=O)NC(=O)c2ccccc2O)n1	x	x	x	x	n	x	x	x
COc1ccc(S(=O)(=O)N2CCN(Cc3cccc(Cl)c3)CC2)cc1	n	n	n	n	n	n	x	x
CCOC(=O)C1=C(C)N(C[C@@H]2CC[C@@H](Cc3ccc(-c4ccccc4)cc3)O2)C(=O)NC1C1CC1 (stereo not given in full)	x	x	x	x	n	x	x	x
O=C(COC(=O)c1nn(-c2ccccc2C(F)(F)F)cc1O)c1ccc(OC(F)F)cc1	n	n	n	n	n	n	x	x
CCc1ccc2oc(=O)cc(CN(C)Cc3ccccc3)c2c1	n	n	n	n	n	n	x	x
Cc1ccc(S(=O)(=O)N(OCc2ccccc2)C(C)C(=O)O)cc1 (stereo not given)	n	n	n	n	n	n	x	x
COc1cc(NC(=O)Cn2cnc(S(=O)(=O)N3CCCC3)c2)cc(OC)c1OC	n	n	n	n	n	n	x	x
CCN(CC)C(=O)/C=C/c1ccccc1	x	x	x	x	n	x	x	x
O=C(c1ccc2ccccc2c1)C1CCCN(C(=O)CCn2cnnn2)C1 (stereo not given)	n	n	n	n	n	n	x	x
C=CCNC(=O)c1ccc(OC)cc1	n	n	n	n	n	n	x	x
CCOC(=O)C1CCCN(S(=O)(=O)c2ccc3c(c2)N(C(C)=O)CCO3)C1 (stereo not given)	n	n	n	n	n	n	x	x
CC(C)n1nnnc1SCC(=O)N1N=C(c2cccs2)CC1c1cccs1 (stereo not given)	x	x	x	x	n	x	x	x
Cc1cccc(OCCOC(=O)c2c(-c3ccccc3)noc2C)c1	n	n	n	n	-13	n	108	n
CC(C(=O)c1ccccc1)[n+]1cccc(Br)c1 (stereo not given)	n	n	n	n	n	n	x	x
CC(=O)c1cn(CCOc2ccc(F)cc2)c2ccccc12	n	n	n	n	-9	n	104	n
CC1=C(C(=O)OC(C)C)C(c2cn(-c3ccccc3)nc2-c2cccs2)NC(=O)N1 (stereo not given)	n	n	n	n	-9.5	n	87	n
Cc1ccc(S(=O)(=O)N(C)CC(=O)Nc2cc(C)ccn2)cc1	n	n	n	n	n	n	x	x
Cc1cc(F)ccc1S(=O)(=O)NCC(c1ccc2c(c1)OCO2)N1CCOCC1 (stereo not given)	n	n	n	n	-11	n	70	n
NS(=O)(=O)c1ccc(N/C=C\C(=O)c2ccc3ccccc3c2)cc1	n	n	n	n	n	n	x	x
c1ccc(-c2ccc(-c3ccncn3)cc2)cc1	n	n	n	n	n	n	x	x
COn1c(-c2ccc(Cl)cc2)nc2ncccc21	n	n	n	n	n	n	x	x
SMILES	KCNK9 inh	hERG protect	KCNQ1 inh	Kir21 inh	KCNK3 block	KCNQ1 pot	KCNK3 confirm	KCNK3 noninduced
COc1cc(C2c3c(oc4ccccc4c3=O)C(=O)N2c2ccc(C)cn2)ccc1O (stereo not given)	n	n	n	n	n	n	x	x
COc1ccc(OC)c(CN2CCN(c3ccc(S(=O)(=O)N4CCCC4)cn3)CC2)c1	x	x	x	x	n	x	x	x
COc1ccc(Cl)cc1NC(=O)CN(C)C(=O)c1cc(-c2ccncc2)nc2ccccc12	n	n	n	n	-9.2	n	120	0.14
Cc1oc(-c2cccs2)nc1CNC[C@H]1O[C@@H](n2cnc(C(N)=O)n2)[C@H](O)[C@@H]1O	x	x	x	x	n	x	x	x
O=c1c(Cc2ccc(Cl)cc2Cl)c(O)ccn1Cc1ccncc1	n	n	n	n	n	n	x	x
CCc1nnc(NC(=O)C2Cc3ccccc3CN2S(=O)(=O)CC)s1 (stereo not given)	n	n	n	n	n	n	x	x
O=C(COc1ccc(F)cc1Cl)Nc1ccc(S(=O)(=O)Nc2nccs2)cc1	n	n	n	n	n	n	x	x
COc1ccc(N2CCN(c3oc(-c4ccco4)nc3C#N)CC2)cc1	n	n	n	n	n	n	x	x
O=C(Nc1cccc(-c2nnc(-c3ccccc3)o2)c1)C1CC1	n	n	n	n	-9.84	n	112.3	n
O=C(Cc1coc2ccc3ccccc3c12)NCc1ccccc1	n	n	n	n	n	n	x	x
CCc1c(C)nc2cc(-c3ccc(OC)c(OC)c3)nn2c1N1CCC(C)CC1	n	n	n	n	-8.94	n	103.7	n
Cc1oc(-c2ccc(Cl)cc2)nc1CS(=O)CC(=O)NCc1ccccn1 (stereo not given)	n	n	n	n	n	n	x	x
CC(C)OCCCNC(=O)c1cn(C)c2ccc(S(=O)(=O)N(C)C3CCCCC3)cc2c1=O	n	n	n	n	-9.1	n	90	0.14
COc1ccc(OC)c(NC(=O)c2sc3ncnc(N4CCN(c5ccccn5)CC4)c3c2C)c1	n	n	n	n	-9.1	n	104	n
CCOC(=O)CSc1nc2ccccc2c(=O)n1CC1CCCC1	n	n	n	n	-11	n	116	0.15
Clc1cccc(-c2nc(NCCCN3CCOCC3)c3ccccc3n2)c1	n	n	n	n	-9.4	n	91	0.15
O=[N+]([O-])c1cc(C(F)(F)F)ccc1NCC1CCCO1 (stereo not given)	n	n	n	n	-9.7	n	70	n
O=C(Nc1nc(-c2ccccc2)cs1)C1c2ccccc2Oc2ccccc21	-7.23	n	n	n	-8.77	n	119.3	n
COc1ccc2[nH]c3c(N4CCC(O)(c5cccc(C(F)(F)F)c5)CC4)ncnc3c2c1	n	n	n	n	-12	n	122	0.15
COc1ccc(N(C)S(=O)(=O)c2cccc(C(=O)N3CCN(S(=O)(=O)c4ccc(C)cc4)CC3)c2)cc1	-12	n	n	n	n	n	92	n
O=C(Nc1ccc(N2CCCC2)cc1)c1cccc(-c2cc3ccccc3oc2=O)c1	n	n	n	n	-10	n	84	n
Cc1cccc(NC(=O)NC2CCCc3ccccc32)c1 (stereo not given)	n	n	n	n	-9.4	n	121	0.14

Screening results: PubChem, Johns Hopkins Ion Channel Center
